Measurements taken from publication PMC4124067 (International Journal of Nanomedicine, 2014).
Like-named read-outs stand apart in the source and are kept apart here.

Key:
[1] = test system: orthotopic Lewis lung carcinoma; conditions: cited from earlier work
[2] = test system: tubulin; assay: Tubulin polymerization assay; type: biochemical
Summary of the method: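 Kit-based assay: 3 mg/mL tubulin in 80 mM PIPES, pH 6.9, with glycerol, run at 37°C. Test compound at 10 and 34 μM, parent drug at 10 μM as positive control, plus untreated control. Polymerization followed as OD340, read once per minute for 60 min. Maximum rate (Vmax, mOD/min) and time to reach it taken from the curves.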

[3] = test system: A549-luc-c8 human lung adenocarcinoma cells; assay: MTT cytotoxicity assay; type: cell-based; conditions: 48 h
Summary of the method: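 A549-luc-c8 luciferase-expressing cells grown in RPMI 1640 with 10% FBS and antibiotic at 37°C, 5% CO2. Seeded at 5,000 cells per 100 μL medium per well. Free parent drug, conjugate nanoparticles or blank nanoparticles added across a concentration series for 48 h at 37°C. MTT then added for 3 h, dye dissolved in DMSO, A570 read. IC50 taken from survival plots; blank-particle IC50 expressed at drug-equivalent dose.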

SMILES | therapeutic effect ([1]; treatment starting on day 1) | therapeutic effect ([1]; treatment starting on day 10) | Vmax (maximum rate of tubulin polymerization) ([2]; 10 μM, 37°C, 3 mg/mL tubulin) | time at which Vmax was reached ([2]; 60 minute time course) | IC50 [3]
N.N.[Cl][Pt][Cl] [Cisplatin, cisplatin] | suppressed primary lung tumor growth and lymph node metastasis | failed to show any significant therapeutic effect |  |  | 
CC(=O)O[C@H]1C(=O)[C@@]2(C)[C@H]([C@H](OC(=O)c3ccccc3)[C@]3(O)C[C@H](OC(=O)[C@H](O)[C@@H](NC(=O)c4ccccc4)c4ccccc4)C(C)=C1C3(C)C)[C@]1(OC(C)=O)CO[C@@H]1C[C@@H]2O [PX, paclitaxel] |  |  | 29.0±0.0 mOD/min | 0 to 3 min | 5.3 ± 3.2 nM
